# Screens deposited in PubChem by The Scripps Research Institute Molecular Screening Center.
# Hits are enriched below; roughly 4.5% of the tested compounds scored in any of these assays.
# OX1R antag-1: antagonists of human orexin 1 receptor. CHO/OX1R cells, Fluo-8 calcium fluorescence, orexin A. inhibition, % at 5 µM. actives 0.43% (n = 330,000). AID 434989;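 active means inhibition above its plate's threshold, mean inhibition of all tested compounds on the plate plus 3 SD, cut at about 37% in these data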
# OX1R antag-2: OX1R (human) antagonism. O43613. OX1R-expressing cells, FRET antagonist read-out. inhibition, % at 6.6 µM. actives 1.8% (n = 330,000). AID 485270; in the data active means inhibition mostly above about 38%, no sharp cut-off; inactive means mostly below about 40%
# GPR7 antagonist: human neuropeptides B/W receptor 1 antagonism; P48145; GPR7-expressing cells, fluorescence antagonist assay; inhibition, % at 4.4 µM; actives 1.1% (n = 290,000); AID 1861; in the data active means inhibition above about 16%, passing the limit was not always enough;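 further: cells stimulated with the agonist NPW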
# Target sequence (P48145 whole entry, looked up): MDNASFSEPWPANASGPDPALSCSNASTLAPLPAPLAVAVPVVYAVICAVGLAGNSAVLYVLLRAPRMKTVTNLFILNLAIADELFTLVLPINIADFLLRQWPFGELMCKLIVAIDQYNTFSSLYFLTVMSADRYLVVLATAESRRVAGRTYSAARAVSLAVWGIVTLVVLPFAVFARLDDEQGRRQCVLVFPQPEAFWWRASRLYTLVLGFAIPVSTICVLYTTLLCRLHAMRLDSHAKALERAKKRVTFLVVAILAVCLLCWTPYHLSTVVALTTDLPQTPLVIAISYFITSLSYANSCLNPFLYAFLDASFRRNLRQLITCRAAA
# TAAR1 ag: human TAAR1 agonism; Q96RJ0; CHO RD-HGA16 TAAR1, Fluo-8 calcium fluorescence; vehicle wells 0%, saturating PEA agonist 100%; activation, % at 3 µM; actives 0.99% (n = 360,000);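 active means activation above the mean activation of all test compounds in the run plus 3 SD, cut at about 38% in these data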
# Target sequence (Q96RJ0 whole entry, looked up): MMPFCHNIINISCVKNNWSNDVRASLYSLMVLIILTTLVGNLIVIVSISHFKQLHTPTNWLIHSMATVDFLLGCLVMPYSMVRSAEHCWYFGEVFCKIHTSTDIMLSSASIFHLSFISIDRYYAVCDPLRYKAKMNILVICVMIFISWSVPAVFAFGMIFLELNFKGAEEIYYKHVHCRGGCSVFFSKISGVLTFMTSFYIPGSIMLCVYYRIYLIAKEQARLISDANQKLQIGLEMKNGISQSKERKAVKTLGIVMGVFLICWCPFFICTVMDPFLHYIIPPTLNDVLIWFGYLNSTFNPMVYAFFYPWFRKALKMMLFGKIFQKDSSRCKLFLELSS
#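 System: CHO RD-HGA16 cells carrying human TAAR1 plus Gα16; Incubation: 17-24 h seeding, 75 min 37 °C dye, 30 min RT; Measured by: Fluo-8 fluorescence, 5 s baseline then 140 s kinetic read; Control set: DMSO and PEA EC100; Replication: single well for each compound.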
# CHO parental Ca: counter-screen: ATP calcium response change in parental CHO cells | parental CHO-K1, ATP-induced calcium, Fluo-8 fluorescence | AID 463079 | actives 0.63% (n = 330,000) | inhibition, % at 5.6 µM;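 active means inhibition above that plate's mean sample inhibition plus 3 SD, cut at about 26% in these data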
#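 material = parental CHO cells | also added = ATP as calcium-mobilizing challenge | dosing = single point at 5.6 µM | detection = intracellular calcium via Fluo-8 no-wash fluorescent dye | read-out = % inhibition | benchmarks = low control ATP plus DMSO, high control DMSO only | repeats = one well per compound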
# TAAR1 antag: antagonists of human TAAR1. CHO RD-HGA16 TAAR1, Fluo-8 calcium fluorescence, antagonist. inhibition, % at 3 µM. actives 1.5% (n = 360,000). AID 624466;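 active means inhibition above a per-plate cutoff, the mean inhibition of test compounds on that plate plus 3 SD, cut at about 49% in these data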
#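 Test system – hTAAR1-expressing CHO RD-HGA16 cells, Gα16-coupled · Also added – β-PEA at EC80 concentration, post-compound challenge · Compound – 3 µM, single point · Incubation – dye loading 75 min at 37 °C, then 30 min room temperature · Measured by – Fluo-8 intracellular calcium dye fluorescence, real-time kinetic reads · Benchmarks – vehicle and agonist controls · Replicates – singlicate, one well per test compound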
# A number is an active result; 0 = inactive; - = no result shown.
SMILES,OX1R antag-1,OX1R antag-2,GPR7 antagonist,TAAR1 ag,CHO parental Ca,TAAR1 antag
c1ccc2c(c1)CCN(c1ncnc3c1[nH]c1ccccc13)C2,80,80,-,0,66,58
Cc1csc2c(N3CCN(S(=O)(=O)c4ccc(Cl)cc4)CC3)ncnc12,0,0,0,0,0,0
COc1cccc(C(=O)OC(C)C(=O)NCC2CCCCC2)c1 (stereo not drawn),0,0,-,0,0,0
O=S(=O)(c1cc(F)ccc1F)N1CCN(c2ncnc3ccccc23)CC1,45,0,-,0,49,0
CCC(=O)Nc1cccc(-c2nc3ccccc3o2)c1,0,0,0,0,0,0
Cn1cc([N+](=O)[O-])c(C(=O)Nc2ccc(C(=O)N3CCCCC3)cc2)n1,0,73,0,0,0,0
CCCC[C@@H]1CNC(=O)C(=O)N1CCc1cccc2ccccc12,0,0,-,-,0,-
Cc1cc(C(=O)NC2CC(C)(C)Cc3c2cnn3-c2ccccc2C)c(C)o1 (stereo not drawn),0,71.5,0,0,0,0
COc1cccc(CNC(=O)Cc2csc(NC(=O)Nc3ccccc3OC)n2)c1,0,42.3,-,0,0,49.6
Cc1cc(NC(=O)CCC(=O)N(Cc2ccco2)C(C(=O)NC2CCCC2)c2ccc(F)cc2)no1 (stereo not drawn),0,47,0,0,0,0
C=CC[C@H](CC(=O)N(CCO)Cc1ccccc1)C(=O)N[C@H](COC(=O)[C@@H](CC=C)CC(=O)OC(C)(C)C)c1ccccc1,0,0,-,0,0,0
CCCCn1c(=O)[nH]c2nc3cc(NC(C)=O)ccc3nc2c1=O,0,0,0,0,0,0
CC1CCCCN1C(=O)CSc1nc(C2CC2)nc2ccccc12 (stereo not drawn),0,0,0,0,0,0
NC(=O)c1cc(NC(=O)c2cc(Br)c(Br)s2)cc(C(N)=O)c1,0,0,0,0,0,0
CCn1cc(C(=O)N[C@@H](CCSC)C(=O)NCCN2CCOCC2)c(=O)c2cc3c(cc21)OCO3,0,0,0,0,0,0
COc1ccc(CCNC(=O)c2ccc(CSc3ccc(Cl)cc3)o2)cc1OC,-,-,-,0,-,66
Cc1cc(NC(=O)CCCSc2nc(-c3ccco3)cc(C(F)(F)F)n2)no1,0,0,0,0,0,0
O=C1/C(=N\S(=O)(=O)c2cccs2)C([n+]2cccc(Cc3ccccc3)c2)=C([O-])c2ccccc21,0,48,0,-,51,-
COCCNC(=O)CN(c1cc(C(F)(F)F)ccc1Cl)S(C)(=O)=O,0,0,19,0,0,0
CC(C)[C@@H](C)/C=C/[C@@H](C)[C@H]1CC[C@@H]2[C@]1(C)CCC1[C@]23C=C[C@]2(C[C@@H](O)CC[C@]12C)N(c1ccc(F)cn1)O3 (stereo partly drawn),-,-,-,0,-,0
Nc1nc(-c2cccnc2)nc2sc3c(c12)CCCC3,0,70,0,0,0,0
CC1CCN(C(=O)c2ccc([N+](=O)[O-])o2)CC1,0,43.8,0,0,0,0
CCOC(=O)CN1C(=O)S/C(=C/C=C/c2ccc(N(C)C)cc2)C1=O,54.6,0,0,45.5,32.1,0
CCOC(=O)COc1ccccc1C(=O)c1cnn(-c2ccccc2)c1,0,0,0,0,0,0
CCOC(=O)C1CCCN(c2ncnc3c2oc2ccccc23)C1 (stereo not drawn),55,89,0,0,40,0
SMILES,OX1R antag-1,OX1R antag-2,GPR7 antagonist,TAAR1 ag,CHO parental Ca,TAAR1 antag
CCOc1ccc(OCCSc2nnnn2-c2ccccc2)cc1,0,0,0,0,0,0
COc1ccc(CCNS(=O)(=O)c2c(C)[nH]c(C)c2C(=O)N2CCCCC2)cc1OC,0,0,0,0,0,0
CC(C)Oc1ccc(C(=O)Nc2c3c(nn2-c2ccccc2)CS(=O)(=O)C3)cc1,0,0,0,0,0,0
COc1ccccc1OC(=O)Nc1ccc(Cl)cc1,0,0,0,0,31.2,0
COC(=O)c1ccc2nc(-c3ccc(C)cc3)c(Cc3ccccc3)n2c1,-,-,-,0,-,0
COCCN(CC(=O)Nc1cccc(C)c1C)C(=O)c1cc(-c2cccs2)nn1-c1ccccc1,0,0,-,0,0,51
Cc1[nH]c2ccccc2c1/C=N/NC(=O)c1cc(-c2cccs2)[nH]n1,0,57,0,0,0,58
OCCCn1c(C(CO)Nc2nc(-c3ccc(Cl)cc3)cs2)nc2ccccc21 (stereo not drawn),0,0,-,0,0,0
CCN(CC)C(=O)c1cc([N+](=O)[O-])cc2c1-c1ccc([N+](=O)[O-])cc1C2=C(C#N)C#N,0,71,0,0,0,0
COC(=O)C1=C(C)N(C)C(=NCc2ccccc2)NC1c1ccc(F)cc1 (stereo not drawn),-,-,-,0,-,0
CC(C)(C)c1ccc(C(=O)NCc2nnc(SCC(=O)N3CCCC3)o2)cc1,-,-,-,0,-,0
CCCCNC(=O)C[C@H]1C[C@@]2(C(=O)OC)C(=C[C@H](C(C)(C)C)O[C@@H]2C)N(Cc2ccc3c(c2)OCO3)C1=O,-,-,-,0,-,0
O=C(NCc1cccnc1)c1ccc(COc2ccc(Cl)cc2Cl)o1,0,0,0,0,0,0
O=C1CCCc2c1nc(-c1ccc([N+](=O)[O-])cc1)n2O,0,48,0,0,0,0
COc1ccc(OC)c2c1C(=O)c1ccccc1C2=O,0,65,0,0,0,0
CCOc1ccc(NS(=O)(=O)c2ccc(C(=O)N3CCCCCC3)cc2)cc1,0,0,-,47,0,0
Cc1cc(SCc2cccc([N+](=O)[O-])c2)nc(=O)[nH]1,0,0,0,0,0,0
Cc1ccc(-n2[nH]c(C)c(/C=N/NC(=O)c3ccc(O)cc3O)c2=O)cc1,0,38,0,-,0,-
O=C(CNC(=O)c1ccco1)N=Nc1c(O)[nH]c2ccc(Br)cc12,0,36,0,38,0,0
O=C(c1ccc(Cn2c(=S)[nH]c3ccccc3c2=O)cc1)N1CCN(c2ccccn2)CC1,0,0,0,0,0,57
COc1ccc(F)cc1-c1cc(C(=O)NC2CCCCC2)[nH]n1,-,-,-,0,-,0
CC(C(=O)NC1CCCC1)N(C(=O)Cn1nnc(-c2ccc(F)cc2)n1)c1ccccc1F (stereo not drawn),0,0,0,0,0,51.6
CCCN1C(=O)c2n[nH]c(C(C)C)c2C1c1cccc(C(F)(F)F)c1 (stereo not drawn),-,-,-,0,-,0
COc1ccc(/C=N/Nc2nnc(C)n2N)cc1OC(C)=O,0,56,0,0,0,0
CC1(C)CC(N2CCN(Cc3ccccc3)CC2)=CC(=[N+]2CCCCC2)C1,0,0,0,0,0,0
